Experimental data reported in ChEMBL document CHEMBL1140994, “Ranking the selectivity of PubChem screening hits by activity-based protein profiling: MMP13 as a case study” (Bioorg Med Chem, 2009).
Active and inactive are the calls of the source.

Tests used:
[1] = target: Macrophage metalloelastase (Homo sapiens) (UniProt P39900); assay: Inhibition of human recombinant MMP12 at 200 uM by HxBPyne probe-based competitive activity based protein profiling assay in presence of 5 uM HxBpane competitor
Sequence of Macrophage metalloelastase (Homo sapiens) (P39900 106-470 limits assumed): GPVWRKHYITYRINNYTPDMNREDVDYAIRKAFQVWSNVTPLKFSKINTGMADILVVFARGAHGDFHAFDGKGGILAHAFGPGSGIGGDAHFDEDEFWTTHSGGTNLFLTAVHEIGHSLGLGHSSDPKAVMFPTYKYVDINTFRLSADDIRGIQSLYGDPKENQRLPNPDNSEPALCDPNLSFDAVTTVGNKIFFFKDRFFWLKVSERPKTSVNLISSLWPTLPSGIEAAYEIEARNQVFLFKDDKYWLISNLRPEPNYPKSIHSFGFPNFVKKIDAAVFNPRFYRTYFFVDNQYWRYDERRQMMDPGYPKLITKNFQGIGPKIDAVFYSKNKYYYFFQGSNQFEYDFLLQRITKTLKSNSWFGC
Summary of the method: (§1)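 Recombinant enzyme at 0.5 μM final in mouse liver soluble proteome (1 mg protein/mL in PBS). HxBPyne probe cocktail 0.5 μM total final, with inhibitor 200 μM or DMSO. Preincubated 30 min on ice, then UV 365 nm for 1 h on ice. Rhodamine-azide click chemistry, 1 h RT in dark. SDS-PAGE with in-gel fluorescence; band intensity given as % of DMSO control.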

[2] = target: T1, Disintegrin and metalloproteinase domain-containing protein 8 (Homo sapiens) (UniProt P78325); assay: Inhibition of human recombinant ADAM8 at 200 uM by HxBPyne probe-based competitive activity based protein profiling assay in presence of 5 uM HxBpane competitor; summary of the method: as §1
T1 sequence (whole entry): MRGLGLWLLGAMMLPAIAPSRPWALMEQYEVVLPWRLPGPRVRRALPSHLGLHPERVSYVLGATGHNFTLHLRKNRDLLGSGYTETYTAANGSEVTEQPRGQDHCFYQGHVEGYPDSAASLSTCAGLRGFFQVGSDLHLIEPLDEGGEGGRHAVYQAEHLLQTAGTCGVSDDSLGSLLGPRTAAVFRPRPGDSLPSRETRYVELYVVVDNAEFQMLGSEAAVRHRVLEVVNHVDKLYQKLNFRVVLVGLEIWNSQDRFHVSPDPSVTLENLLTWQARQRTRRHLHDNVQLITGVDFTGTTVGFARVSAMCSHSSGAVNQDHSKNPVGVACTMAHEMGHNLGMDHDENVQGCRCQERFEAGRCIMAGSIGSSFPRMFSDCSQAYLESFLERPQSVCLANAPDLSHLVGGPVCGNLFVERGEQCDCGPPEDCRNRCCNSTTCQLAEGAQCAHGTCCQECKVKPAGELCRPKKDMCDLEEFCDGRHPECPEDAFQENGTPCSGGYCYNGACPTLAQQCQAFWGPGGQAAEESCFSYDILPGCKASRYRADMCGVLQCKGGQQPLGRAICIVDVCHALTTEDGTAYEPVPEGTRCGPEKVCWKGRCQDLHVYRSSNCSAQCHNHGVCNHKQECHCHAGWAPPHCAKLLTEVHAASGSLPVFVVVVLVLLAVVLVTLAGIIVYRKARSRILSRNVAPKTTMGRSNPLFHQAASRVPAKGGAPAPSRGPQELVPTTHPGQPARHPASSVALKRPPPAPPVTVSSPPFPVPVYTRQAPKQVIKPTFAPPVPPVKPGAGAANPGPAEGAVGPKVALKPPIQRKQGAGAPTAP

[3] = target: Interstitial collagenase (Homo sapiens) (UniProt P03956); assay: Inhibition of human recombinant MMP1 at 200 uM by HxBPyne probe-based competitive activity based protein profiling assay in presence of 5 uM HxBpane competitor; summary of the method: as §1
Sequence of Interstitial collagenase (Homo sapiens) (P03956 whole entry, the tested form may be a part): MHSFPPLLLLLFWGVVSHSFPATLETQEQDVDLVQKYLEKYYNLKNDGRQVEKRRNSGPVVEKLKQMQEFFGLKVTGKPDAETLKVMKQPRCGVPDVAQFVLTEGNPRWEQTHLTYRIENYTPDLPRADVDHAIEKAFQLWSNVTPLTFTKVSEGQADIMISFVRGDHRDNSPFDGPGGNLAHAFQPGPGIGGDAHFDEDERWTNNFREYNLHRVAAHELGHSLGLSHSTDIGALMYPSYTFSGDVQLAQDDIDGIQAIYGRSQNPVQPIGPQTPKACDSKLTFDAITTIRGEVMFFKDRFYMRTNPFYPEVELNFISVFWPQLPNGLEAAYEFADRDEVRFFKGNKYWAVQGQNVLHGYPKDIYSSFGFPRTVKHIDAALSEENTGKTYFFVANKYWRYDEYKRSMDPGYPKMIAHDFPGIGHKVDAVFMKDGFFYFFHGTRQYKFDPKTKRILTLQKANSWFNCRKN

[4] = target: Disintegrin and metalloproteinase domain-containing protein 10 (Homo sapiens) (UniProt O14672); assay: Inhibition of human recombinant ADAM10 at 200 uM by HxBPyne probe-based competitive activity based protein profiling assay in presence of 5 uM HxBpane competitor; summary of the method: as §1
Sequence of Disintegrin and metalloproteinase domain-containing protein 10 (Homo sapiens) (O14672 whole entry, the tested form may be a part): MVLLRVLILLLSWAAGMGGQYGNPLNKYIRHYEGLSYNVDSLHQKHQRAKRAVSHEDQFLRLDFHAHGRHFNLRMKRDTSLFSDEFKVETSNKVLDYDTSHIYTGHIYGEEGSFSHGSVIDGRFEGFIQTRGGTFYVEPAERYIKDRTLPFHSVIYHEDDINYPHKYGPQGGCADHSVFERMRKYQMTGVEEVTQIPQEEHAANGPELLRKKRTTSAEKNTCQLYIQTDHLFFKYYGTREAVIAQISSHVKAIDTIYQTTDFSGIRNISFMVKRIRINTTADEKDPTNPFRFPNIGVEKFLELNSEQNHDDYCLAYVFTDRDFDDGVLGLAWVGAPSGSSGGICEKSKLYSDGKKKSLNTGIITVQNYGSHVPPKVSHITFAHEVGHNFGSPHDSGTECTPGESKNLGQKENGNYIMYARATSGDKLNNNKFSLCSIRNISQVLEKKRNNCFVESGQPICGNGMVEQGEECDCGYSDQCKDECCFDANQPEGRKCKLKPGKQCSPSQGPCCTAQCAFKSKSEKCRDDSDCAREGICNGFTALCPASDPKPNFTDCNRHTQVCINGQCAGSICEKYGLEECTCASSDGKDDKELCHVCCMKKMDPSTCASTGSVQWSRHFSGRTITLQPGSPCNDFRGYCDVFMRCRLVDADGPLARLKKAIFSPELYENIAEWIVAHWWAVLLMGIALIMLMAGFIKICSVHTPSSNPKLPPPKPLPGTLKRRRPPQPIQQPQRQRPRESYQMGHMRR

Measured: Activity

COc1ccc(CSc2nc(C)cc(O)n2)cc1
inactive: [1] | [2] | [3] | [4]

Oc1nc(SCc2ccc(Cl)cc2)nc2c1CCC2
inactive: [1] | [2] | [3] | [4]
